Test results as given in ChEMBL document CHEMBL4513216, “Probing the Open Global Health Chemical Diversity Library for Multistage-Active Starting Points for Next-Generation Antimalarials” (ACS Infect Dis, 2020).

Experiment: Toxicity liver stage against HepG2, at 10uM
Type: cell-based
Set-up: test concentration 10 uM, cell line HepG2-A16-CD81EGFP
Conditions: human, HepG2-A16-CD81EGFP cells; read-out: INHIBITION
Outline: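 Uninfected HepG2-A16-CD81EGFP cells, 3 × 10^3 per well, 1536-well, plated on prespotted compound at 10 μM final, parasite-free screening media added to match infected plates; puromycin 10 μM positive, DMSO 0.5% negative; run in parallel with 48 h PbLuc assay at 37 °C, 5% CO2; viability by CellTiter-Glo luminescence, normalized to controls.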

Row | Compound | cytotoxicity at 10 µM
1 | NS(=O)(=O)c1cccnc1Nc1cccc(Cl)c1Cl | -2.19%
2 | N#Cc1ncn(CC(=O)Cc2c(F)cccc2Cl)n1 | -1.45%
3 | CN1CCC(N(C)C(=O)c2cnn(-c3ccccc3Br)c2N)CC1 | -5.63%
4 | Cn1ccc2cc(C(=O)NC3CCOC(C)(C)C3)ccc21 (stereo unspecified) | 1.67%
5 | O=C(COc1ccccc1)NCC1CCN(Cc2ccsc2)CC1 | -4.59%
6 | CC(O)(CCc1ccccc1)CNC(=O)c1ccc(F)cc1 (stereo unspecified) | -70.3%
7 | COc1ncccc1C(=O)Nc1ccccc1-c1ccc(=O)n(C)n1 | -0.843%
8 | CCN1C(=O)C(c2ccccc2)CC12CCN(S(C)(=O)=O)CC2 (stereo unspecified) | 3.2%
9 | COc1ncccc1CN1C[C@@H]2C[C@@H](C(=O)NCC3CC3)N(C)[C@@H]2C1 | 1.2%
10 | O=C(Cn1nc(Br)nc1Br)N1CCCC1 | 5.38%
11 | CCN1C(=O)CCCC12CCCN(C(=O)c1cnccn1)C2 (stereo unspecified) | 2.63%
12 | CNC(=O)C1CCN(S(C)(=O)=O)CC1 | -4.81%
13 | Fc1cccc(Cl)c1CNCCOc1ccccn1 | -11.4%
14 | Oc1ccc(Cl)cc1CNCc1cccc(C(F)(F)F)c1 | -6.13%
15 | Cc1ccc2c(cnn2CCC(=O)NCc2csc(C3CC3)n2)c1 | 4.88%
16 | c1cnnc(N[C@@H]2CC[C@@H]3CN(Cc4ccc5[nH]ccc5c4)C[C@@H]32)c1 | -7.81%
17 | CC(C)n1nnc(CC(=O)NCC2(c3ccccc3F)CCOCC2)n1 | 2.35%
18 | CC(C)S(=O)(=O)N1CCC(c2cc3n(n2)[C@@H](C(F)(F)F)C[C@@H](C)N3)C1 (stereo partly specified) | -1.96%
19 | Cc1ccc2c(c1)OC(C)CN2C(=O)c1c[nH]c(C)cc1=O (stereo unspecified) | 2.36%
20 | CS(=O)(=O)c1ccc(NCc2ccccc2)cn1 | 13.2%
21 | CCc1nc(C2CCCN2C(=O)c2cnc3n[nH]c(C)c3c2)no1 (stereo unspecified) | 7.76%
22 | CN(c1ncccc1C#N)C1CCN(Cc2ccncc2)CC1 | -2.86%
23 | CNC(=O)C1CCCCN1C(=O)c1sc(-c2ccc(C)o2)nc1C (stereo unspecified) | 4.45%

Row | Compound | cytotoxicity at 10 µM
24 | COCCC(=O)N(CCC#N)c1ccc(C)c(C)c1 | 3.43%
25 | Cc1ccc(S(=O)(=O)N2CCOCC2C(N)=O)c(F)c1 (stereo unspecified) | -5.22%
26 | CN1CCN(CCOc2ccc(NC(=O)c3ccncc3)cc2)CC1 | -5.18%
27 | CCc1ccc(CNC2(c3ccc(F)cc3)CCOCC2)o1 | 4.68%
28 | CSCC1CCCN1CCc1ccncc1 (stereo unspecified) | 0.684%
29 | CCCC(C)N(C)Cc1nnc(-c2ccco2)o1 (stereo unspecified) | 2.49%
30 | CC(=O)NCC1CCN(C(=O)NCc2ccc3c(c2)OCCO3)CC1 | -7.11%
31 | COc1cccc(CN(C)c2ncc(C(N)=O)cc2Cl)c1 | 2.53%
32 | CC(C)N(Cc1cccc(Cl)c1)Cc1nnsc1Cl | 2.56%
33 | Cc1nc(CCNC(=O)NC2CCCc3c2cnn3CCO)cs1 (stereo unspecified) | 6.68%
34 | CC(C(=O)Nc1nccs1)N1CCc2nn(C)c(=O)cc2C1 (stereo unspecified) | 9.17%
35 | Cc1cn2c(n1)CCC(NC(=O)CCC1CC1)C2 (stereo unspecified) | -9.69%
36 | COc1cc(C)nc(N2CCN(C(=O)c3cc(Cl)c[nH]3)CC2)n1 | 7.32%
37 | O=C(NCCCNC(=O)c1ccccc1)Nc1ccc(F)cc1F | 5.55%
38 | COc1ccc(C2CCCCCN2S(C)(=O)=O)cc1 (stereo unspecified) | 3.86%
39 | Cc1cc(C(=O)O)ccc1NS(=O)(=O)c1c(C)nn(C(C)C)c1C | 5.31%
40 | CC(=O)N(C)CC(=O)NCC1(c2c(F)cccc2F)CCCC1 | -3.86%
41 | N#Cc1ccc(N2CCN(c3ncccn3)CC2)c(C(F)(F)F)c1 | 36.3%
42 | CC(C(=O)NCC1CCCCC1)S(=O)(=O)Cc1csc(-c2cccs2)n1 (stereo unspecified) | -9.44%
43 | CCc1noc(CN(C)CCC(=O)Nc2ccc(C#N)c(Cl)c2)n1 | 22.5%
44 | Cc1nc(C2CCCN2CCc2ccccn2)no1 (stereo unspecified) | 7.28%
45 | Cc1csc(CCCNC(C)CC(=O)Nc2cccc(C)c2C)n1 (stereo unspecified) | 5.76%
46 | COC(=O)C1(C)CCN(C(=O)NCCc2c(C)[nH]c3ccccc23)C1 (stereo unspecified) | 0.807%

Row | Compound | cytotoxicity at 10 µM
47 | COc1ccc(CN2CCCCC2CNC(=O)OC(C)(C)C)cc1F (stereo unspecified) | -2.26%
48 | Cc1ccc(N2C[C@@H]3OCCN(Cc4c(C)noc4C)[C@@H]3C2)nn1 | -1.62%
49 | c1nc2c(c(N3CCOCC3)n1)CCNCC2 | -2.36%
50 | COCCn1c2c(ccc1=O)CCN(C(=O)Cc1ccsc1)CC2 | 2.22%
51 | CS(=O)(=O)N1CCO[C@@H]2CN(C(=O)C3CC(F)(F)C3)C[C@@H]2C1 | 6.19%
52 | O=C(c1ccsc1)N1C[C@@H]2CCN(C(=O)c3cscn3)[C@@H]2C1 | 0.0861%
53 | O=C(NCC1Cn2nnc(-c3ccoc3)c2CO1)c1ccc[nH]1 (stereo unspecified) | 2.61%
54 | CN(C)C(=O)[C@@H]1C[C@@H]2CCN(Cc3ccncc3)C[C@@H]2O1 | 6.36%
55 | Cc1ccc(-c2cnnc(NCC3CCOCC3)n2)o1 | -3.64%
56 | O=C(NCC(O)c1cccc(F)c1)C1CCN(C2CCCCC2)CC1 (stereo unspecified) | 7.07%
57 | COCC(=O)N1CC[C@]2(O)CCN(C(=O)CCc3ccsc3)C[C@@H]2C1 | 0.689%
58 | CCc1nnsc1C(=O)N1CCCC(c2nc3ccccc3[nH]2)C1 (stereo unspecified) | 4.52%
59 | Cn1c(CCC(=O)N2CCC3(CCCO3)CC2)nc2cccnc21 | 0.592%
60 | COCC[C@]1(O)CCN(Cc2nnc(C)s2)C[C@H]1C | 8.62%
61 | Cc1ncc(S(C)(=O)=O)c(N2CCCCCC2)n1 | -0.972%
62 | O=C(O)CSc1nnc(-c2ccn[nH]2)n1-c1ccccc1C(F)(F)F | -3.85%
63 | Cc1ccccc1CN1CCN(C(=O)c2cnc(C3CC3)[nH]c2=O)CC1 | 2.25%
64 | CCc1cccc(CC)c1NC(=O)c1ccccc1N(C)S(C)(=O)=O | 11.4%
65 | CCC[C@@H]1CN(Cc2c[nH]nc2-c2ccc(F)cc2)C[C@H]1NS(C)(=O)=O | 3.25%
66 | Cc1nc(N2CCC(C(O)c3nccn3C)CC2)c2sccc2n1 (stereo unspecified) | -19.5%
67 | Cc1ccc(F)c(OC2(C(=O)O)CCN(C(=O)C3CCCC3)CC2)c1 | 3.33%
68 | CCN(Cc1cnn(CC)c1)C(=O)Cn1c(=O)ccc2ccccc21 | 2.37%
69 | COc1cccc(NC(=O)CN2CCN(S(C)(=O)=O)CC2)c1 | -1%

Row | Compound | cytotoxicity at 10 µM
70 | CN1CCN(Cc2ccc(-c3ccc4[nH]ccc4c3)nc2)CC1 | -9.17%
71 | Cc1ccc(-c2nn(-c3cccc(F)c3)cc2CN(CCO)CCO)o1 | 8.43%
72 | CCOC(=O)c1cc2c(=O)[nH]c(=O)n(CCc3ccccc3)c2nc1C | -6.28%
73 | COC(=O)CCCn1ccnc1C(C)c1ccccc1 (stereo unspecified) | -6.73%
74 | N[C@H]1CN(C(=O)Cc2cc(F)cc(Cl)c2)C[C@@H]1C1CC1 | 0.0152%
75 | Cc1ccc2cc(CNCCCO)c(=O)[nH]c2c1 | 0.127%
76 | Clc1ccccc1-c1nnc(CN2CCCC2Cn2cncn2)o1 (stereo unspecified) | -9.03%
77 | CCC(CC)c1nnc(NC(=O)NC(C)Cn2cccn2)s1 (stereo unspecified) | 3.91%
78 | Cc1cc(C(=O)N2CCCN(Cc3cnn(C)c3)CC2)no1 | -2.92%
79 | CC(Oc1ccccc1)C(=O)N1CCCN(Cc2cscn2)CC1 (stereo unspecified) | -3.92%
80 | OC(COCc1ccc2c(c1)OCO2)CN1CC(n2cccn2)C1 (stereo unspecified) | -5.89%
81 | Cc1ccc(N2CCCC(NCc3cc(C)on3)C2)nn1 (stereo unspecified) | -4.8%
82 | CCc1nc(C2CCCN(C(=O)c3ccc(F)cc3)C2)no1 (stereo unspecified) | -40.5%
83 | COCc1cccc(CNCc2c(C)nn(C)c2N2CCOCC2)c1 | -8.93%
84 | CC(c1nc(C2CC2)no1)N1CCN(Cc2ccccc2)CC1 (stereo unspecified) | -5%
85 | CNC(=O)C1CCN(C(=O)c2cccn2Cc2cccs2)CC1 | -3.74%
86 | CCCNC(=O)N1CCN(Cc2cc(C)no2)CC1 | -1.18%
87 | Cc1cnn(C2CN(CC(=O)NCCc3ccccc3)C2)c1 | -0.956%
88 | CC(C)c1nn(C)c(N2CCOCC2)c1CNC(C)c1cccs1 (stereo unspecified) | -5.06%
89 | CC(C)c1noc(C(C)N2CCN(Cc3ccco3)CC2)n1 (stereo unspecified) | -7.67%
90 | Cc1cnn(CCNCc2ccc(F)cc2Cl)c1 | -5.16%
91 | Cc1ncsc1C(=O)NCCn1nc2ccccn2c1=O | 0.00307%
92 | Cc1nc(C2CCCN2CC(=O)N(Cc2ccsc2)C2CC2)no1 (stereo unspecified) | -12.1%

Row | Compound | cytotoxicity at 10 µM
93 | Fc1ccc(CN2CCCC2Cn2cccn2)c2ncccc12 (stereo unspecified) | -5.11%
94 | Cn1ccc(CN2CCC(NC(=O)NC3CCCCC3)CC2)cc1=O | -6.26%
95 | CCN(CC)C(=O)Cn1ccc2cc(NC(=O)C3CCCO3)ccc21 (stereo unspecified) | 1.35%
96 | Cc1cnn(CC2CCCCN2Cc2noc(C3CC3)n2)c1 (stereo unspecified) | -9.32%
97 | Cc1ncsc1C(=O)N(C)CCc1ccncc1 | -3.81%
98 | Cc1cnn(CCNCc2csc(-c3ccc4c(c3)OCO4)n2)c1 | -6.41%
99 | CCc1nc(CN2CCCC(NCc3ccc(C(N)=O)cc3)C2)no1 (stereo unspecified) | -12.3%
100 | COc1ccccc1CC(=O)N1CCCC(n2nc(C)cc2C)C1 (stereo unspecified) | -4.48%
101 | Cc1noc(C)c1CNCC1CCN(CC(O)c2ccccc2)CC1 (stereo unspecified) | -0.65%
102 | Cc1nc(C)n(CC2CCCN(CCCOc3ccccc3)C2)n1 (stereo unspecified) | 3.15%
103 | O=C(NCc1csc(Br)c1)c1ccncc1 | 4.38%
104 | CN(C)Cc1cc(C2CCN(C(=O)C3CCCNC3)CC2)nn1C (stereo unspecified) | -8.67%
105 | O=C(C1CCCCC1)N1C[C@H]2CNC[C@H]2C1 | -11.9%
106 | c1cc(CN2CCc3c(nnn3CC3CC3)C2COCC2CC2)co1 (stereo unspecified) | 2.02%
107 | c1ccc([C@@H]2CN(Cc3cccnc3)C[C@H]2c2cc[nH]n2)cc1 | -4.24%
108 | O=C(NC1CC1)[C@@H]1CCO[C@@H]2CCN(Cc3ccsc3)C[C@H]21 | 4.4%
109 | c1cncc(CN2CCc3c(nnn3CC3CC3)C2COCC2CC2)c1 (stereo unspecified) | 3.88%
110 | C[C@@H]1C(=O)NC[C@H]2CN(Cc3ccsc3)C[C@H]21 | 4.22%
111 | COCCN1C[C@@H]2CC[C@H]1CN(C(=O)CCc1c(C)nn(C)c1C)C2 | -8.6%
